Experimental data from different studies.
Compare with care: the assays were run in different laboratories. In brackets after ≈: the same amount, converted by molar mass.

| Structure (SMILES) | tested on | assay | test system | setting | endpoint | value |
| --- | --- | --- | --- | --- | --- | --- |
| CN1CCN(CCCN2c3ccccc3Sc3ccc(C(F)(F)F)cc32)CC1 | Severe acute respiratory syndrome coronavirus 2 | viral replication, inhibitor | A549-ACE2 | – | IC50 | 2190 nM |
| O=[N+]([O-])c1ccc(C2=[N+]([O-])c3ccccc3N3CCN=C23)cc1 | Fusobacterium nucleatum | microbial growth | – | – | MIC50 | ≤ 0.06 µg/mL |
| CC(=O)c1cccc(NC(=O)c2cc3c(=O)n4ccccc4nc3n2C)c1 | Severe acute respiratory syndrome coronavirus 2 | viral replication | Vero | 0.1 µM | inhibition | 77% |
| C=C[C@@](C)(/C=C/c1ccc(O)cc1)CCC=C(C)C | Severe acute respiratory syndrome coronavirus 2 | cytopathic effect | Vero C1008 | 12.5 µM | inhibition | 0% |
| Cc1cc(NC(=O)c2cc3c(=O)n4cccc(C)c4nc3n2C)ccc1Br | Severe acute respiratory syndrome coronavirus 2 | viral replication | Vero | 1 nM | inhibition | 5.51% |
| COc1cc2nc(N3CCCN(C)CC3)nc(NC3CCN(Cc4ccccc4)CC3)c2cc1OC | Severe acute respiratory syndrome coronavirus 2 | viral replication, inhibitor | A549-ACE2 | – | IC50 | 479 nM |
| C=CCNC1=C2C[C@@H](C)C[C@H](OC)[C@H](O)[C@@H](C)/C=C(\C)[C@H](OC(N)=O)[C@@H](OC)/C=C\C=C(/C)C(=O)NC(=C(C)C1=O)C2=O | ARPE-19 | cell growth or viability, MTT | – | – | IC50 | > 20000 nM |
| CC(C)=CCc1c(O)ccc(C(=O)/C=C/c2ccc(O)cc2)c1O | Severe acute respiratory syndrome coronavirus 2 | cytopathic effect, inhibitor | Vero C1008 | 3.125 µM | inhibition | 0% |
| CC(C)(C)[C@]1(O)CCN2C[C@H]3c4ccccc4CCc4cccc(c43)[C@@H]2C1 | Severe acute respiratory syndrome coronavirus 2 | viral replication, inhibitor | A549-ACE2 | – | IC50 | 9120 nM |
| O=C(/C=C/c1ccc(O)c(O)c1/C=C/c1ccc(O)c(O)c1)O[C@H](Cc1ccc(O)c(O)c1)C(=O)O | Severe acute respiratory syndrome coronavirus 2 | cytopathic effect, inhibitor | Vero C1008 | 25 µM | inhibition | 0% |
| CCC(CC)COC(=O)[C@H](C)N[P@](=O)(OC[C@H]1O[C@@](C#N)(c2ccc3c(N)ncnn23)[C@H](O)[C@@H]1O)Oc1ccccc1 | Severe acute respiratory syndrome coronavirus 2 | viral replication | Vero | 0.1 µM | inhibition | 64.7% |
| C[C@H]1COCCN1c1nc(NCc2cccnc2C(F)(F)F)c2cccnc2n1 | Clostridioides difficile | microbial growth, broth dilution | R20291 | – | MIC | 64 µg/mL (≈ 158 µM) |
| Cc1cccn2c(=O)c3cc(C(=O)Nc4ccc(N(C)C)cc4)n(C)c3nc12 | Severe acute respiratory syndrome coronavirus 2 | viral replication | Vero | 1 µM | inhibition | 80% |
| N#C[C@]1(CO)O[C@@H](n2cc(F)c3c(N)ncnc32)C[C@@H]1O | Hepatitis B virus | viral replication, qPCR | HepG2.2.15 | 14 days | IC50 | 26 nM |
| CCCN1CCC=C(c2cc(-c3ccc(C)cc3)no2)C1 | Severe acute respiratory syndrome coronavirus 2 | viral replication, inhibitor | A549-ACE2 | – | IC50 | 2880 nM |
| COc1ccc(C[C@@H]2c3cc(Oc4cc(C[C@@H]5c6cc(O)c(OC)cc6CCN5C)ccc4O)c(OC)cc3CCN2C)cc1 | Severe acute respiratory syndrome coronavirus 2 | cytopathic effect | Vero C1008 | 0.7812 µM | inhibition | 0% |
| COc1cc2c(cc1OC)CN(CCc1ccc(NC(=O)c3cc(OC)c(OC)cc3NC(=O)c3cnc4ccccc4c3)cc1)CC2 | Severe acute respiratory syndrome coronavirus 2 | viral replication, inhibitor | A549-ACE2 | – | IC50 | 1480 nM |
| COc1c2c(cc3c1OCO3)[C@]13C=C[C@H](OC)C[C@@H]1[N@](C2)C[C@H]3OC(=O)c1ccc2ccccc2c1 | PANC-1 | cell growth or viability, WST-1 | – | – | IC50 | > 10000 nM |
| [O-][N+]1=C(c2ccc(Cl)cc2)C2=NCCN2c2ccccc21 | Clostridioides difficile | microbial growth | – | – | MIC90 | 0.25 µg/mL (≈ 0.84 µM) |
| CCN(CC)CCOCCOC(=O)C1(c2ccccc2)CCCC1 | Severe acute respiratory syndrome coronavirus 2 | viral replication | Vero C1008 | – | IC50 | 3890 nM |
| Cc1ncc([N+](=O)[O-])n1CCO | Fusobacterium nucleatum | microbial growth | – | – | MIC50 | ≤ 0.06 µg/mL |
| N#C[C@]1(CO)O[C@@H](n2cnc3c(N)ncnc32)C[C@@H]1O | Hepatitis B virus | viral replication, qPCR | HepG2.2.15 | 14 days | IC50 | 66 nM |
